Data as given in ChEMBL document CHEMBL2010803, “Novel NSAID 1-acyl-4-cycloalkyl/arylsemicarbazides and 1-acyl-5-benzyloxy/hydroxy carbamoylcarbazides as potential anticancer agents and antioxidants” (Eur J Med Chem, 2012).
Active and inactive are the calls of the source. The calls are words filed in the database; no cut-off is given here.

Assays:
[1] = system: CCRF-CEM; test: Cytostatic activity against human CEM cells after 3 days by coulter counter analysis; type: functional, cell-based; settings: 72 h
Outline: (§1)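 300,000–500,000 cells/ml mixed 1:1 with compound dilutions and incubated at 37 °C for 2 days (L1210) or 3 days (CEM, HeLa). Cell number counted with a Coulter counter; HeLa trypsinized before counting.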

[2] = system: Glycine max; test: Inhibition of soybean LOX assessed as conversion of sodium linoleate to 13- hydroperoxylinoleic acid at 100 uM
[3] = system: Respiratory syncytial virus; test: Antiviral activity against RSV infected in human cervix carcinoma cells assessed as inhibition of virus-induced cytopathic effect at 0.32 to 100 uM; type: functional, organism-based
Outline: (§2)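 Confluent cell cultures were infected with 100 CCID50 of virus in the presence of test compound at 100, 40, 8, 1.6 and 0.32 μM. Cytopathic effect was scored once it was complete in untreated infected controls.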

[4] = system: Human alphaherpesvirus 2; test: Antiviral activity against HSV2 G infected in human lung fibroblast assessed as inhibition of virus-induced cytopathic effect at 0.32 to 100 uM; type: functional, organism-based; settings: strain G; outline: as §2
[5] = system: Coxsackievirus B4; test: Antiviral activity against Coxsackievirus B4 infected in human cervix carcinoma cells assessed as inhibition of virus-induced cytopathic effect at 0.32 to 100 uM; type: functional, organism-based; outline: as §2
[6] = system: Vaccinia virus; test: Antiviral activity against Vaccinia virus infected in human lung fibroblast assessed as inhibition of virus-induced cytopathic effect at 0.32 to 100 uM; type: functional, organism-based; settings: Orthopoxvirus vaccinia
[7] = system: NCI-H460; test: Cytostatic activity against human NCI-H460 cells after 72 hrs by MTT assay; type: functional, cell-based; settings: NCI-H460, 72 h
Outline: (§3)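 Monolayers in DMEM with 10% FBS, 2 mM L-glutamine and penicillin/streptomycin, 37 °C, 5% CO2. Seeded at 1–3 × 10^4 cells/ml, then compound added in tenfold dilutions (10⁻⁸–10⁻⁴ M) for 72 h. MTT read at 570 nm; percent growth taken against time-zero and untreated controls. IC50 by linear regression; quadruplicate, at least two experiments.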

[8] = system: Human immunodeficiency virus 1; test: Antiviral activity against HIV1 3B infected in human CEM cells assessed as inhibition of virus-induced CEM giant cell formation at 0.32 to 100 uM after 4 days; type: functional, organism-based; settings: CCRF-CEM
Outline: (§4)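 CEM cells (~3 × 10^5 cells/cm³) exposed to 100 CCID50/ml of virus and seeded into wells holding compound dilutions. Incubated 4 days at 37 °C, then giant cell formation examined microscopically.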

[9] = system: Human immunodeficiency virus 2; test: Antiviral activity against HIV2 ROD infected in human CEM cells assessed as inhibition of virus-induced CEM giant cell formation at 0.32 to 100 uM after 4 days; type: functional, organism-based; settings: ISOLATE ROD, CCRF-CEM; outline: as §4
[10] = system: Coxsackievirus B4; test: Antiviral activity against Coxsackievirus B4 infected in african green monkey Vero cells assessed as inhibition of virus-induced cytopathic effect at 0.32 to 100 uM; type: functional, organism-based; outline: as §2
[11] = system: Influenza A virus; test: Antiviral activity against Influenza A virus H3N2 infected in MDCK cells assessed as inhibition of virus-induced cytopathic effect at 0.32 to 100 uM; type: functional, organism-based
Outline: (§5)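 Confluent MDCK monolayers were infected in the presence of the compound at 100, 40, 8, 1.6 and 0.32 μM. Viral cytopathicity was scored once it was complete in untreated infected control cultures.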

[12] = system: Human alphaherpesvirus 1; test: Antiviral activity against HSV1 KOS infected in human lung fibroblast assessed as inhibition of virus-induced cytopathic effect at 0.32 to 100 uM; type: functional, organism-based; outline: as §2
[13] = system: Influenza A virus; test: Antiviral activity against Influenza A virus H1N1 infected in MDCK cells assessed as inhibition of virus-induced cytopathic effect at 0.32 to 100 uM; type: functional, organism-based; outline: as §5
[14] = system: Human respirovirus 3; test: Antiviral activity against Parainfluenza virus 3 infected in african green monkey Vero cells assessed as inhibition of virus-induced cytopathic effect at 0.32 to 100 uM; type: functional, organism-based; outline: as §2
[15] = system: Vesicular stomatitis virus; test: Antiviral activity against Vesicular stomatitis virus infected in human cervix carcinoma cells assessed as inhibition of virus-induced cytopathic effect at 0.32 to 100 uM; type: functional, organism-based
Outline: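 Confluent human cervix carcinoma (HeLa) cultures received 100 CCID50 of VSV together with the compound at 100, 40, 8, 1.6 or 0.32 μM. Cytopathicity was read at the point of full CPE in infected, untreated control wells.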

[16] = system: Vesicular stomatitis virus; test: Antiviral activity against VSV infected in human lung fibroblast assessed as inhibition of virus-induced cytopathic effect at 0.32 to 100 uM; type: functional, organism-based
[17] = system: HeLa; test: Cytostatic activity against human HeLa cells after 3 days by coulter counter analysis; type: functional, cell-based; settings: 72 h; outline: as §1
[18] = Antioxidant activity assessed as inhibition of AAPH-induced linoleic acid lipid peroxidation by measuring conjugated diene hydroperoxide level; type: functional; set-up: concentration or dose not given beside the values
Outline: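 Linoleic acid sodium salt (10 μL of 16 mM) in 0.05 M phosphate buffer pH 7.4 at 37 °C. Oxidation started under air with 50 μL of 40 mM AAPH. Conjugated diene hydroperoxide formation followed as absorbance rise at 234 nm; control contains the same DMSO level. At least triplicate.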

[19] = system: Sindbis virus; test: Antiviral activity against Sindbis virus infected in african green monkey Vero cells assessed as inhibition of virus-induced cytopathic effect at 0.32 to 100 uM; type: functional, organism-based; outline: as §2
[20] = system: Influenza B virus; test: Antiviral activity against Influenza B virus infected in MDCK cells assessed as inhibition of virus-induced cytopathic effect at 0.32 to 100 uM; type: functional, organism-based; outline: as §5
[21] = system: Felid alphaherpesvirus 1; test: Antiviral activity against Feline herpesvirus infected in feline CRFK cells assessed as inhibition of virus-induced cytopathic effect at 0.32 to 100 uM; type: functional, organism-based; outline: as §2
[22] = system: Radical scavenging activity; test: Antioxidant activity assessed as DPPH free radical scavenging activity at 100 uM after 20 mins by spectrophotometric analysis; type: functional
Outline: (§6)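 0.05 mM DPPH in absolute ethanol mixed with an equal volume of compound in DMSO (final 100 μM). Shaken and left 20 or 60 min, then absorbance read at 517 nm and percent activity calculated. Three replicates, averaged.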

[23] = system: HCT-116; test: Cytostatic activity against human HCT116 cells after 72 hrs by MTT assay; type: functional, cell-based; settings: HCT-116, 72 h; outline: as §3
[24] = system: Radical scavenging activity; test: Antioxidant activity assessed as DPPH free radical scavenging activity at 100 uM after 60 mins by spectrophotometric analysis; type: functional; outline: as §6
[25] = system: Mammalian orthoreovirus 1; test: Antiviral activity against Reovirus-1 infected in african green monkey Vero cells assessed as inhibition of virus-induced cytopathic effect at 0.32 to 100 uM; type: functional, organism-based; outline: as §2
[26] = system: L1210; test: Cytostatic activity against mouse L1210 cells after 2 days by coulter counter analysis; type: functional, cell-based; settings: L1210, 48 h; outline: as §1
[27] = system: Punta Toro virus; test: Antiviral activity against Punta Toro virus infected in african green monkey Vero cells assessed as inhibition of virus-induced cytopathic effect at 0.32 to 100 uM; type: functional, organism-based; outline: as §2
[28] = system: MCF7; test: Cytostatic activity against human MCF7 cells after 72 hrs by MTT assay; type: functional, cell-based; settings: MCF7, 72 h; outline: as §3
[29] = system: HaCaT; test: Cytostatic activity against human HaCaT cells after 72 hrs by MTT assay; type: ADME, cell-based; outline: as §3
[30] = system: Feline coronavirus; test: Antiviral activity against Feline coronavirus infected in feline CRFK cells assessed as inhibition of virus-induced cytopathic effect at 0.32 to 100 uM; type: functional, organism-based; outline: as §2
[31] = dose or concentration not given here

Row | Compound | IC50 [1] [µM] | inhibition [2] | inhibition [3] | inhibition [4] | inhibition [5] | inhibition [6] | IC50 [7] [µM] | inhibition [8] | inhibition [9] | inhibition [10] | inhibition [11] | inhibition [12] | inhibition [13] | inhibition [14] | inhibition [15] | inhibition [16] | inhibition [19] | inhibition [20] | inhibition [21] | Activity [22] | also measured
1 | CC(C(=O)NNC(=O)NCCc1ccccc1)c1cccc(Cc2ccccc2)c1 (configuration not stated) | 29 | 17% | inactive | inactive | inactive | inactive | 22 | inactive | inactive | inactive | inactive | inactive | inactive | inactive | inactive | inactive | inactive | inactive | inactive | 8% | IC50 [17]: 58 µM; inhibition [18, 31]: 71%; IC50 [23]: 20 µM; Activity [24]: 15%; inhibition [25]: inactive; IC50 [26]: 31 µM; inhibition [27]: inactive; IC50 [28]: 15 µM; IC50 [29]: 16 µM; inhibition [30]: inactive
2 | CC(C(=O)NNC(=O)NC1CCCC1)c1cccc(Cc2ccccc2)c1 (configuration not stated) | 66 | inactive | inactive | inactive | inactive | inactive | 38 | inactive | inactive | inactive | inactive | inactive | inactive | inactive | inactive | inactive | inactive | inactive | inactive | 4% | IC50 [17]: 43 µM; inhibition [18]: inactive; IC50 [23]: 33 µM; Activity [24]: 12%; inhibition [25]: inactive; inhibition [27]: inactive; IC50 [28]: 19 µM; IC50 [29]: 50 µM; inhibition [30]: inactive
3 | CC(C(=O)NNC(=O)NCC1CCCCC1)c1cccc(Cc2ccccc2)c1 (configuration not stated) | 20 | 9% | inactive | inactive | inactive | inactive | 18 | inactive | inactive | inactive | inactive | inactive | inactive | inactive | inactive | inactive | inactive | inactive | inactive | 5% | inhibition [18, 31]: 61%; IC50 [23]: 16 µM; Activity [24]: 12%; inhibition [25]: inactive; IC50 [26]: 22 µM; inhibition [27]: inactive; IC50 [28]: 18 µM; IC50 [29]: 12 µM; inhibition [30]: inactive
4 | CC(C)Cc1ccc(C(C)C(=O)NNC(=O)NC(c2ccccc2)c2ccccc2)cc1 (configuration not stated) | 23 | 46% | inactive | inactive | inactive | inactive | 16 | inactive | inactive | inactive | inactive | inactive | inactive | inactive | inactive | inactive | inactive | inactive | inactive | inactive | inhibition [18, 31]: 74%; IC50 [23]: 13 µM; Activity [24]: inactive; inhibition [25]: inactive; IC50 [26]: 20 µM; inhibition [27]: inactive; IC50 [28]: 6 µM; IC50 [29]: 13 µM; inhibition [30]: inactive
